Screens deposited in PubChem BioAssay by several laboratories.
APP 5'UTR act: activates APP 5'UTR luciferase reporter; 1% of 190,000 active; SH-SY5Y APP 5'UTR luciferase reporter, luminescence; zero percent = DMSO vehicle wells; activation, % at 2 µM;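 active means activation above a set limit, based on mean plus 3 SD of controls, cut at about 140% in these data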
STAT1 activator: STAT1 signaling activation; activation (% of control), % at 5.5 µM; AID 932; 2.6% of 200,000 active; NIH 3T3 STAT1-luciferase reporter, IFN-gamma, luminescence; 100% = IFN-gamma alone, no compound;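 active means activation above the screen-wide mean activation plus 3 SD, cut at about 130% in these data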;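 further: raw ratio to IFN-gamma control signal so 100% means no change and 0% no light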
Pf gamet viab: kills late stage P. falciparum gametocytes. AID 743093. 0.065% of 150,000 active. inhibition, % at 10.9 µM. P. falciparum stage V gametocytes, ATP luminescence, 24 h;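 active means inhibition above the mean plus 3 SD of compounds within the control limits, set per campaign, cut at about 38% in these data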;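 further: 0% = DMSO wells and 100% = medium only without gametocytes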
STAT1 inh-1: reduces IFN-gamma driven STAT1 reporter signal | inhibition, % at 5.5 µM | NIH 3T3 STAT1-luciferase reporter, luminescence | 0.35% of 200,000 active;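 active means inhibition above a set limit, the mean inhibition across all tested compounds plus 3 SD, cut at about 34% in these data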;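 further: 0% = IFN-gamma with DMSO and 100% = IFN-gamma with 300 µM nifuroxazide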
STAT3 activator: activators of IL-6 induced STAT3 signaling. 0.91% of 190,000 active. U3A cells, IL-6 STAT3-luciferase reporter, luminescence; 100% = signal with IL-6 EC80 alone. activation (% of control), % at 5.6 µM. AID 871;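 active means activation above the screen-wide mean of compound activation plus 3 SD, cut at about 130% in these data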;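 further: 0% = background luminescence of wells with medium and substrate only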
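Material: STAT1-lacking human U3A cells, STAT3 luciferase reporter | Benchmarks: IL-6-only wells as 100% reference | Probe or stimulus: IL-6 (33 ng/mL) | Timing: Compound 1 h, then IL-6 6 h at 37 °C | Detection: Luminescence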
NF-kB expr up: compounds increasing NF-kB expression in human neuronal cells | NF-kB reporter expression; stronger effect = higher value | fold change at 12.5 µM | 1.6% of 190,000 active; in the data active means fold change above about 3.3
STAT1 inh-2: confirmation of STAT1 signaling inhibitors | shares compounds with STAT1 inh-1 | NIH 3T3 STAT1-luciferase reporter, IFN-gamma, luminescence | inhibition, % at 5.5 µM | 55% of 200 active | AID 1263;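 active means triplicate mean inhibition exceeding the hit cutoff computed for the primary STAT1 screen, cut at about 35% in these data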;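 further: 0% = DMSO with IFN-gamma and 100% = 300 µM nifuroxazide with IFN-gamma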
NFkB inh: NF-kappaB inhibition in STAT1 inhibitor counter-screen. shares compounds with STAT1 inh-1. HEK293T NF-kB luciferase reporter, TNF-alpha induced, luminescence. inhibition, % at 5.7 µM. 30% of 200 active;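 active means inhibition above the mean of solvent-only control wells plus 3 SD of those wells, cut at about 15% in these data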;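 further: 0% = DMSO with TNF-alpha and 100% = MG-132 control with TNF-alpha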
STAT3 inh STAT1c: counter-screen for STAT1 inhibitors: STAT3 inhibition. U3A cells, IL-6 STAT3 luciferase reporter, luminescence; cells lacking STAT1. inhibition, % at 5.7 µM. 20% of 200 active. shares compounds with STAT1 inh-1. AID 1310;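 active means inhibition above the mean of solvent-only control wells plus 3 SD, set per campaign, cut at about 25% in these data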;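 further: 0% = IL-6 plus DMSO and 100% = IL-6 plus nifuroxazide control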
STAT1 act conf: STAT1 activation, confirmation assay; AID 1262; activation (% of control), % at 5.7 µM; 97% of 1,200 active; shares compounds with STAT1 activator; NIH 3T3 STAT1-luciferase reporter, IFN-gamma potentiation, luminescence; 100% = IFN-gamma EC80 alone, no compound;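 active means activation above a set limit carried over from the earlier primary STAT1 screen, cut at about 140% in these data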;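 further: simple ratio to median IFN-gamma plus DMSO wells so 0% means no light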
NFkB act STAT1ct: activates NF-kappaB, counter-screen to STAT1 activators. shares compounds with STAT1 activator. HEK293T NF-kB luciferase reporter, TNF-alpha stimulated, luminescence; 100% = TNF-alpha with vehicle only. activation (% of control), % at 5.7 µM. 43% of 1,200 active;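 active means activation above the mean of solvent-only control wells plus 3 SD, set per campaign, cut at about 130% in these data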;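 further: TNF-alpha given at a submaximal dose yielding about 80% of full reporter signal; values are well signal over median control so 100% means no change and 0% no light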
STAT3 act 2: activates human STAT3, counter-screen to STAT1 activators | shares compounds with STAT1 activator | U3A cells STAT3-luciferase reporter, IL-6, luminescence; cells lack STAT1; 100 = IL-6 alone, no compound effect | activation (% of control), % at 5.7 µM | 46% of 1,200 active | AID 1316;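 active means activation above the solvent-only control well mean plus 3 SD, set per plate batch, cut at about 110% in these data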;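 further: 0% = no luminescence and 100% = median IL-6 plus DMSO wells; higher means more STAT3 reporter activation so hits are non-selective activators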
* hit, by the source's call; . = no result given. Hits are enriched below; roughly 3.9% of the tested compounds scored in any of these assays.

SMILES	APP 5'UTR act	STAT1 activator	Pf gamet viab	STAT1 inh-1	STAT3 activator	NF-kB expr up	STAT1 inh-2	NFkB inh	STAT3 inh STAT1c	others
COc1cc(/C=C2/SC(=S)N(CC(=O)Nc3cccnc3)C2=O)cc(OC)c1OC	-4	95	-14	6	95	1.1	.	.	.
COc1ccc(CCNC(=O)Cn2c(=O)n(-c3ccc(C)c(F)c3)c(=O)c3sccc32)cc1OC	-2	51	1	52*	105	0.77	45*	16*	19
Cc1cccc(OCCCC(=O)N2CCCCCC2)c1C	.	.	-3	.	.	.	.	.	.
COc1ccc(C2c3[nH]c4ccccc4c3CCN2Cc2ccoc2)c(F)c1 (stereo not given)	-5	98	.	1	118	0.87	.	.	.
COC(=O)c1sc(Nc2ccccc2)nc1C	35	128	20	-30	105	1.9	.	.	.
O=C(Cc1cn2ccsc2n1)Nc1nc2c(s1)CCCC2	-3	104	.	-4	107	1.3	.	.	.
CCOC(=O)C(=CNc1cc(C)nn1-c1ccc(C)cc1)C(=O)OCC	-22	36	.	69*	90	0.7	60*	40*	15
Cc1nn(Cc2ccc(Cl)c(Cl)c2)c(C)c1NC(=O)c1cc(-c2ccc3c(c2)OCO3)on1	-52	67	.	37*	89	0.86	27	8	18
O=C(NC(=S)Nc1ccc(CN2CCOCC2)cc1)c1ccc2c(c1)OCCO2	.	.	-10	.	.	.	.	.	.
CCCCn1cnc2sc(-c3ccccc3)cc2c1=O	0	162*	.	-69	114	5.9*	.	.	.	STAT1 act conf=218*;NFkB act STAT1ct=150*;STAT3 act 2=111*
CCOC(=O)c1c(C)nc2sc3c(=O)n(-c4ccc(OC)cc4)nnc3c2c1-c1ccc(OC)cc1	-8	56	.	50*	95	0.81	48*	9	9
Cc1cccc(CSc2nc3c(cc2C#N)CCC3)c1	6	102	9	-3	99	1.2	.	.	.
CC(C)c1nc2sc(C(=O)O)c(N)c2c2c1CCCC2	.	.	11	.	.	.	.	.	.
c1ccc(N2CCN(c3cnc4ccccc4n3)CC2)cc1	11	175*	.	-70	87	6.5*	.	.	.	STAT1 act conf=219*;NFkB act STAT1ct=130;STAT3 act 2=97
Cc1cc(C)n(S(=O)(=O)/C=C/c2ccccc2)n1	-17	65	-35	38*	78	0.96	42*	-3	4
COc1ccc(C2=NNC(=O)CC2)cc1	5	105	1	-6	97	0.93	.	.	.
O=c1cc(CSc2nc3ccccc3c(=O)[nH]2)c2ccc(O)cc2o1	22	35	7	69*	100	0.5	52*	14	1
CS(=O)(=O)N(CC(=O)Nc1ccccc1C(=O)N1CCCC1)c1ccc2c(c1)OCO2	4	107	-1	-9	99	0.85	.	.	.
CCCCCCSc1ccc([C@H]2N[C@@](C)(C(=O)OC)[C@H]3C(=O)N(C)C(=O)[C@@H]23)cc1	.	.	-10	.	.	.	.	.	.
Cc1oc2c(c1C(=O)NCc1cccnc1)C(=O)c1ccccc1C2=O	-95	18	.	90*	.	0.15	98*	74*	65*
Cc1cc(C)cc(N(C(=O)c2csnn2)C(C(=O)NC(C)(C)C)c2cccnc2)c1 (stereo not given)	-3	95	-9	6	105	1.2	.	.	.
COc1cccc(-c2noc(-c3ccoc3C)n2)c1	109	160*	-5	-67	84	2.9	.	.	.	STAT1 act conf=192*;NFkB act STAT1ct=134*;STAT3 act 2=111*
c1ccc2oc(-c3ccc(Nc4nc(N5CCOCC5)nc(N5CCOCC5)n4)cc3)nc2c1	.	.	10	.	.	.	.	.	.
COc1ccc(N/C=C2/Sc3ccccc3NC2=O)cc1	104	166*	-13	-71	110	1.8	.	.	.	STAT1 act conf=170*;NFkB act STAT1ct=112;STAT3 act 2=107
COC(=O)CSc1ccc(S(=O)(=O)N2CCCCCC2)cc1[N+](=O)[O-]	4	99	-4	-1	114	1.1	.	.	.
SMILES	APP 5'UTR act	STAT1 activator	Pf gamet viab	STAT1 inh-1	STAT3 activator	NF-kB expr up	STAT1 inh-2	NFkB inh	STAT3 inh STAT1c	others
N#C/C(=N\Nc1cccc([N+](=O)[O-])c1)C(=O)c1ccc(Br)cc1	-7	35	-16	69*	72	0.49	44*	12	29*
CCOC(=O)C(=CNc1cc(C)ccc1C)C(=O)OCC	-8	67	-5	37*	80	0.73	33	-1	-18
CS(=O)(=O)c1nc(-c2ccccc2)cc(C(F)(F)F)n1	-62	67	.	36*	101	0.94	47*	-3	2
COC(=O)C(C)N1C(=O)S/C(=C\c2cc(C)n(-c3ccccn3)c2C)C1=O (stereo not given)	109	125	-20	-27	101	2.9	.	.	.
Cn1cc([N+](=O)[O-])c(C(=O)Nc2cc(Oc3ccccc3)cc([N+](=O)[O-])c2)n1	-97	69	20	35*	87	0.72	40*	24*	-1
CCNc1nc(NC(C)(C)C)nc(N2CCCCC2)n1	3	64	.	39*	94	1.6	24	-6	19
CC/C(C)=N/Nc1nc(-c2cc3cccc(OC)c3oc2=O)cs1	.	.	-14	.	.	.	.	.	.
CCOC(=O)c1cnc2c(-c3ccccc3)cnn2c1C	155*	154*	-2	-60	85	7.3*	.	.	.	STAT1 act conf=198*;NFkB act STAT1ct=135*;STAT3 act 2=102
Cc1sc(-c2ccccn2)nc1OC(=O)c1ccc(F)cc1F	-21	30	0	74*	93	1.2	50*	24*	-11
CCOc1ccc(/C=N/Nc2ccccn2)cc1OC	50	155*	12	-65	108	1.1	.	.	.	STAT1 act conf=154*;NFkB act STAT1ct=119;STAT3 act 2=105
CC(C)=CC(=O)Nc1nnc(-c2ccccc2)s1	9	162*	-25	-69	100	3.2	.	.	.	STAT1 act conf=196*;NFkB act STAT1ct=135*;STAT3 act 2=104
CN(Cc1ccccc1)S(=O)(=O)c1ccc(NC(=O)c2ccccc2C(=O)O)cc1	.	.	2	.	.	.	.	.	.
CCCN1C=CC(=C/C=C(\C#N)C(=O)OCC)C=C1	120	164*	.	-70	113	2.8	.	.	.	STAT1 act conf=183*;NFkB act STAT1ct=124;STAT3 act 2=134*
